Experimental data as given in ChEMBL document CHEMBL1667749, “Design & synthesis of N'-[substituted] pyridine-4-carbohydrazides as potential anticonvulsant agents” (Eur J Med Chem, 2011).
The source made the active and inactive calls. No cut-off for these calls is given here.

Assays:
[1] = system: Mus musculus; experiment: Anticonvulsant activity in albino CF-1 mouse assessed as protection against maximal electroshock-induced seizures at 300 mg/kg, ip after 4 hrs; format: functional, organism-based; design: dose 300 mg/kg
Method in brief: (§1)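 Male CF-1 mice (18–25 g), i.p. in 0.5% methyl cellulose at 30, 100 and 300 mg/kg; MES: 60 Hz, 50 mA, 0.2 s through tetracaine-primed corneal electrodes; protection = abolished hind limb tonic extension. Value given as minimum dose active in half or more of mice.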

[2] = Octanol-phosphate buffer partition coefficient, log P of the compound at 5 mg, after 24 hrs by UV spectroscopic analysis; format: physicochemical
Method in brief: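 5 mg compound added to 10 mL octanol plus 10 mL phosphate buffer in stoppered tube, mechanically shaken 24 h at room temperature, then left in separating funnel 6 h to equilibrate.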

[3] = system: Mus musculus; experiment: Anticonvulsant activity in albino CF-1 mouse assessed as protection against subcutaneous metrazol-induced seizures at 300 mg/kg, ip after 4 hrs; format: functional, organism-based; design: dose 300 mg/kg
Method in brief: (§2)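 Male CF-1 mice, i.p. at 30, 100, 300 mg/kg in 0.5% methyl cellulose; metrazol dose convulsing 97% of animals injected s.c. in midline neck fold, mice isolated and watched 30 min; protected if no 3–5 s clonic spasm episode of limbs, jaws or vibrissae.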

[4] = system: Mus musculus; experiment: Anticonvulsant activity in albino CF-1 mouse assessed as protection against subcutaneous metrazol-induced seizures at 300 mg/kg, ip after 0.5 hrs; format: functional, organism-based; design: dose 300 mg/kg; method in brief: as §2
[5] = system: Mus musculus; experiment: Anticonvulsant activity in albino CF-1 mouse assessed as protection against maximal electroshock-induced seizures at 300 mg/kg, ip after 2 hrs; format: functional, organism-based; design: dose 300 mg/kg; method in brief: as §1
[6] = system: Mus musculus; experiment: Neurotoxicity in albino CF-1 mouse assessed as motor impairment at 300 mg/kg, ip after 0.5 hrs by rotarod test; format: toxicity, organism-based; design: dose 300 mg/kg, route intraperitoneal; details: in vivo
Method in brief: (§3)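 Minimal motor impairment in male CF-1 mice by rotorod after i.p. dosing; toxic if animal falls off rotating rod 3 times within 1 min. Screen doses 30, 100, 300 mg/kg; quantitative TD50 (95% confidence interval) determined at time of peak effect.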

[7] = system: Mus musculus; experiment: Anticonvulsant activity in albino CF-1 mouse assessed as protection against maximal electroshock-induced seizures at 300 mg/kg, ip after 0.5 hrs; format: functional, organism-based; design: dose 300 mg/kg; method in brief: as §1
[8] = system: Mus musculus; experiment: Neurotoxicity in albino CF-1 mouse assessed as motor impairment at 300 mg/kg, ip after 4 hrs by rotarod test; format: toxicity, organism-based; design: dose 300 mg/kg, route intraperitoneal; details: in vivo; method in brief: as §3
[9] = system: Mus musculus; experiment: Anticonvulsant activity in albino CF-1 mouse assessed as protection against 6 Hz psychomotor seizure at 100 mg/kg, ip after 4 hrs by minimal clonic seizure test; format: functional, organism-based; design: dose 100 mg/kg
Method in brief: (§4)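 Male CF-1 mice (18–25 g), i.p. 100 mg/kg in 0.5% methyl cellulose suspension; 6 Hz corneal stimulation, 32 mA for 3 s, four mice per time point. Protected if no minimal clonic phase with stereotyped automatistic behaviour.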

[10] = system: Mus musculus; experiment: Anticonvulsant activity in albino CF-1 mouse assessed as protection against 6 Hz psychomotor seizure at 100 mg/kg, ip after 2 hrs by minimal clonic seizure test; format: functional; method in brief: as §4
[11] = system: Mus musculus; experiment: Anticonvulsant activity in albino CF-1 mouse assessed as protection against 6 Hz psychomotor seizure at 100 mg/kg, ip after 0.5 hrs by minimal clonic seizure test; format: functional; method in brief: as §4
[12] = system: Mus musculus; experiment: Anticonvulsant activity in albino CF-1 mouse assessed as protection against 6 Hz psychomotor seizure at 100 mg/kg, ip after 1 hr by minimal clonic seizure test; format: functional; method in brief: as §4
[13] = system: Mus musculus; experiment: Anticonvulsant activity in albino CF-1 mouse assessed as protection against 6 Hz psychomotor seizure at 100 mg/kg, ip after 0.25 hrs by minimal clonic seizure test; format: functional; method in brief: as §4
[14] = system: Rattus norvegicus; experiment: Anticonvulsant activity in Sprague-Dawley rat assessed as protection against pilocarpine-induced status epilepticus at 600 mg/kg, ip; format: functional, organism-based; design: dose 600 mg/kg
Method in brief: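 Male albino Sprague Dawley rats (150–180 g) dosed i.p., then challenged with pilocarpine; qualitative screen scored as protection or no protection, seizure severity graded on the Racine scale; N/F and deaths recorded, time taken post first Stage III seizure.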

[15] = system: Mus musculus; experiment: Anticonvulsant activity in ip dosed albino CF-1 mouse assessed as protection against 6 Hz psychomotor seizure after 1 hr by minimal clonic seizure test; format: functional; details: albino CF-1, ip
Method in brief: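 Quantitative 6 Hz test in male CF-1 mice dosed i.p.; 32 mA for 3 s via corneal electrodes at time of peak effect; ED50 with 95% confidence interval, slope and standard error reported.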

[16] = Neuroprotective activity in hippocampal slices assessed as protection against NMDA-induced cell death after 4 hrs; format: functional, tissue-based; details: Hippocampus
Method in brief: (§5)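 Organotypic hippocampal slice cultures exposed to NMDA or kainic acid alone or with test compound; propidium iodide in all wells, cell death read as PI fluorescence intensity; qualitative primary screen.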

[17] = system: Mus musculus; experiment: Anticonvulsant activity in ip dosed albino CF-1 mouse assessed as dose required to protect against maximal electroshock-induced seizures after 4 hrs; format: functional; method in brief: as §1
[18] = Neuroprotective activity in hippocampal slices assessed as protection against kainic acid-induced cell death after 4 hrs; format: functional, tissue-based; details: Hippocampus; method in brief: as §5

| SMILES | Activity [1] | logP at 24 h [2] | Activity [3] | Activity [4] | Activity [5] | Activity [6] | Activity [7] | Activity [8] | Activity [9] | Activity [10] | Activity [12] | Activity [13] | Activity [11] | also measured |
| --- | --- | --- | --- | --- | --- | --- | --- | --- | --- | --- | --- | --- | --- | --- |
| O=C(N/N=C\c1ccc(Oc2ccc(Cl)cc2)cc1)c1ccncc1 | inactive | 3.95 | inactive | inactive | inactive | Non-toxic | inactive |  |  |  |  |  |  |  |
| O=C(N/N=C\c1ccc(Oc2ccccc2)cc1)c1ccncc1 | inactive | 3.37 | inactive | inactive | inactive | Non-toxic | inactive | Non-toxic |  |  |  |  |  |  |
| O=C1Nc2ccccc2/C1=N\NC(=O)c1ccncc1 | inactive |  | inactive | inactive | inactive |  | inactive |  | inactive | inactive | Active | Active |  | Activity ([11]; route intraperitoneal): 50%; Activity [14]: inactive |
| Cc1cc(Oc2ccc(/C=N\NC(=O)c3ccncc3)cc2)ccc1Cl | inactive | 4.21 | inactive | inactive | inactive | Non-toxic | inactive | Non-toxic | inactive | inactive | inactive | Active | inactive |  |
| O=C(N/N=C\c1ccc(Oc2ccc([N+](=O)[O-])cc2)cc1)c1ccncc1 | inactive | 3.23 | inactive | inactive | inactive | Non-toxic | inactive | Non-toxic |  |  |  |  |  |  |
| O=C(N/N=C\c1ccc(Oc2ccc(Br)cc2)cc1)c1ccncc1 | inactive | 4.03 | inactive | inactive | inactive | Non-toxic | inactive | Non-toxic | inactive | Active | inactive | inactive | inactive |  |
| O=C(N/N=C\c1ccc(Oc2ccc3ccccc3c2)cc1)c1ccncc1 | inactive | 4.52 | inactive | inactive | inactive | Non-toxic | inactive | Non-toxic |  |  |  |  |  |  |
| O=C(N/N=C\c1ccc(Oc2ccc3c(c2)OCO3)cc1)c1ccncc1 | inactive | 3.2 | inactive | inactive | inactive | Non-toxic | inactive | Non-toxic |  |  |  |  |  |  |
| Cc1ccc(Oc2ccc(/C=N\NC(=O)c3ccncc3)cc2)cc1 |  | 3.65 | inactive | inactive | inactive | Non-toxic | inactive | Non-toxic | inactive |  |  | Active | Active | ED50 [15]: > 200 mg/kg; Activity [16]: inactive; Activity ([10]; route intraperitoneal): 50%; Activity ([12]; route intraperitoneal): 75%; Activity [17]: 300 mg/kg; Activity [18]: inactive |
